Results reported in ChEMBL document CHEMBL1125739, “A new class of HIV-1-specific 6-substituted acyclouridine derivatives: synthesis and anti-HIV-1 activity of 5- or 6-substituted analogues of 1-[(2-hydroxyethoxy)methyl]-6-(phenylthio)thymine (HEPT)” (J Med Chem, 1991).

Key:
MT4 [1] = assay: Cytotoxic concentration required to reduce the viability of mock-infected MT-4 cells by 50%; type: functional; settings: Homo sapiens
How it was run: (§1)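 Mock-infected MT-4 cells at 2.5×10^5 cells/mL plated with various concentrations of compound, run in parallel with the antiviral assay. Viable cells counted by MTT after 4 days or 5 days at 37 °C. CC50 is the concentration that lowers viability by 50%.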

MT4 [2] = assay: Selectivity Index measured as the ratio of CC50 to that of EC50 values.
[3] = tested on: Human immunodeficiency virus; assay: Effective concentration required to achieve 50% protection of MT-4 cells against the cytopathic effect of HIV-1 (HTLV-IIIB).; type: functional, organism-based; settings: Human immunodeficiency virus 1, MT4
How it was run: (§2)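 MT-4 cells at 2.5×10^5 cells/mL infected with 1000 CCID50 of the named HIV strain, then plated at once over a range of compound concentrations. Incubation at 37 °C for 4 days or 5 days. Viable cells read by MTT. EC50 is the concentration giving 50% protection from virus-induced cytopathic effect.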

[4] = tested on: Human immunodeficiency virus; assay: Effective concentration required to achieve 50% protection of MT-4 cells against the cytopathic effect of HIV-1 (HTLV-IIIB strain) and determined on 4th day after virus infection.; type: functional, organism-based; settings: Human immunodeficiency virus 1, MT4; how it was run: as §2
[5] = tested on: Human immunodeficiency virus; assay: Effective concentration required to achieve 50% protection of MT-4 cells against the cytopathic effect of HIV-2 (LAV-2ROD strain) and determined on 4th day after virus infection.; type: functional, organism-based; settings: Human immunodeficiency virus 1, MT4; how it was run: as §2
[6] = tested on: Human immunodeficiency virus; assay: Effective concentration required to achieve 50% protection of MT-4 cells against the cytopathic effect of HIV-1 (HTLV-IIIRF strain) and determined on 4th day after virus infection.; type: functional, organism-based; settings: Human immunodeficiency virus 1, MT4; how it was run: as §2
[7] = tested on: Human immunodeficiency virus; assay: Effective concentration required to achieve 50% protection of MT-4 cells against the cytopathic effect of HIV-2 ((LAV-2EHO strain) and determined on 4th day after virus infection.; type: functional, organism-based; settings: Human immunodeficiency virus 1, MT4; how it was run: as §2
[8] = tested on: Human immunodeficiency virus; assay: Cytotoxic concentration required to reduce the viability of mock-infected MT-4 cells (HIV-1 HTLV-IIIB strain) by 50% was determined on 4th day after virus infection.; type: functional; settings: Human immunodeficiency virus 1, MT4; how it was run: as §1

Row | SMILES | CC50 (MT4 [1]) [µM] | Selectivity index (MT4 [2]) | EC50 [3] [µM] | EC50 [4] [µM] | EC50 [5] [µM] | EC50 [6] [µM] | EC50 [7] [µM] | CC50 [8] [µM]
1 | O=c1[nH]c(=O)n(COCCO)c(Sc2ccccc2)c1Sc1ccccc1 | 21 | <1 | > 21 | – | – | – | – | –
2 | CSc1c(C)c(=O)[nH]c(=O)n1COCCO | > 250 | – | > 250 | – | – | – | – | –
3 | C=Cc1c(C)c(=O)[nH]c(=O)n1COCCO | > 250 | – | > 250 | – | – | – | – | –
4 | Cc1c(C#Cc2ccccc2)n(COCCO)c(=O)[nH]c1=O | 14 | <1 | > 14 | – | – | – | – | –
5 | Cc1c(C(=O)c2ccccc2)n(COCCO)c(=O)[nH]c1=O | 366 | <1 | > 366 | – | – | – | – | –
6 | Cc1c(Nc2ccccc2)n(COCCO)c(=O)[nH]c1=O | 327 | <1 | > 327 | – | – | – | – | –
7 | Cc1c(Br)n(COCCO)c(=O)[nH]c1=O | 180 | <1 | > 180 | – | – | – | – | –
8 | Cc1c(SC2CCCCC2)n(COCCO)c(=O)[nH]c1=O | 664 | 81 | 8.2 | 7.7 | > 250 | 7.9 | > 250 | 440
9 | O=c1[nH]c(=O)n(COCCO)c(Sc2ccccc2)c1C#Cc1ccccc1 | 3.4 | <1 | > 3.4 | – | – | – | – | –
10 | C=Cc1c(Sc2ccccc2)n(COCCO)c(=O)[nH]c1=O | 76 | 69 | 1.1 | – | – | – | – | –
11 | Cc1c(Cl)n(COCCO)c(=O)[nH]c1=O | > 250 | – | > 250 | – | – | – | – | –
12 | Cc1c(NC2CCCCC2)n(COCCO)c(=O)[nH]c1=O | 337 | <1 | > 377 | – | – | – | – | –
13 | O=c1[nH]c(=O)n(COCCO)c(Sc2ccccc2)c1C=C(c1ccccc1)c1ccccc1 | 21 | 25 | 0.84 | – | – | – | – | –
14 | Cc1c(/C=C/c2ccccc2)n(COCCO)c(=O)[nH]c1=O | > 250 | – | > 250 | – | – | – | – | –
15 | C#Cc1c(Sc2ccccc2)n(COCCO)c(=O)[nH]c1=O | 18 | <1 | > 18 | – | – | – | – | –
16 | O=c1[nH]c(=O)n(COCCO)c(Sc2ccccc2)c1I | 20 | 5.6 | 3.6 | – | – | – | – | –
17 | O=c1[nH]c(=O)n(COCCO)c(Sc2ccccc2)c1/C=C/c1ccccc1 | 95 | 16 | 6 | – | – | – | – | –
18 | C#Cc1c(C)c(=O)[nH]c(=O)n1COCCO | 5.5 | <1 | > 5.5 | – | – | – | – | –

Row | SMILES | CC50 (MT4 [1]) [µM] | Selectivity index (MT4 [2]) | EC50 [3] [µM] | EC50 [4] [µM] | EC50 [5] [µM] | EC50 [6] [µM] | EC50 [7] [µM] | CC50 [8] [µM]
19 | C/C=C/c1c(C)c(=O)[nH]c(=O)n1COCCO | > 250 | – | > 250 | – | – | – | – | –
20 | Nc1ncnc2c1ncn2[C@H]1CC[C@@H](CO)O1 | 890 | 141 | 6.3 | – | – | – | – | –
21 | Cc1c(Oc2ccccc2)n(COCCO)c(=O)[nH]c1=O | 345 | 4.1 | 85 | – | – | – | – | –
22 | Cc1c(C(O)c2ccccc2)n(COCCO)c(=O)[nH]c1=O (centres undefined) | 400 | <1 | > 400 | – | – | – | – | –
23 | CC#Cc1c(C)c(=O)[nH]c(=O)n1COCCO | > 250 | – | > 250 | – | – | – | – | –
24 | CCCCSc1c(C)c(=O)[nH]c(=O)n1COCCO | > 250 | – | 130 | – | – | – | – | –
25 | Cc1c(SC(C)(C)C)n(COCCO)c(=O)[nH]c1=O | 366 | <1 | > 366 | – | – | – | – | –
26 | COc1c(C)c(=O)[nH]c(=O)n1COCCO | 484 | <1 | > 484 | – | – | – | – | –
27 | Cc1c(OC2CCCCC2)n(COCCO)c(=O)[nH]c1=O | 400 | <1 | > 400 | – | – | – | – | –
28 | CC(C)C(=O)c1c(Sc2ccccc2)n(COCCO)c(=O)[nH]c1=O | 12 | <1 | > 12 | – | – | – | – | –
29 | Cc1c(Cc2ccccc2)n(COCCO)c(=O)[nH]c1=O | 352 | 15 | 23 | – | – | – | – | –
30 | O=C(c1ccccc1)c1c(Sc2ccccc2)n(COCCO)c(=O)[nH]c1=O | 13 | <1 | > 13 | – | – | – | – | –
31 | CCSc1c(C)c(=O)[nH]c(=O)n1COCCO | > 250 | – | > 250 | – | – | – | – | –
32 | O=c1[nH]c(=O)n(COCCO)c(Sc2ccccc2)c1Cc1ccccc1 | 23 | <1 | > 23 | – | – | – | – | –
33 | CC#Cc1c(Sc2ccccc2)n(COCCO)c(=O)[nH]c1=O | 19 | <1 | > 19 | – | – | – | – | –
34 | Cc1c(Sc2ccccc2)n(COCCO)c(=O)[nH]c1=O [HEPT] | 740 | – | 7 | 6.5 | > 250 | 8.1 | > 250 | > 500
35 | Nc1ccn([C@H]2CC[C@@H](CO)O2)c(=O)n1 [ZALCITABINE] | 40 | 133 | 0.3 | – | – | – | – | –
36 | Cc1cn([C@H]2C[C@H](N=[N+]=[N-])[C@@H](CO)O2)c(=O)[nH]c1=O [ZIDOVUDINE] | 20 | 1250 | 0.016 | – | – | – | – | –
